Screening results deposited in PubChem BioAssay by several laboratories.
SR-BI uptake up = activators of SR-BI mediated DiI-HDL uptake, primary screen, ldlA[mSR-BI] CHO cells, DiI fluorescence; 3 h; 100 = double the neutral-control signal; activation, % at 12.5 µM; actives 0.096% (n = 320,000); AID 504775, 2011;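 active = mean replicate activation of at least 60% and every replicate at or above 60%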
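Test system: SR-BI-overexpressing, LDLR-lacking CHO cells; Medium: Ham's F12 with 0.5% BSA, HEPES 25 mM, pH 7.4; Schedule: 3 h, 37 °C; Technique: bottom-read fluorescence, 550/595 nm.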
FXN GAA850 act = FXN promoter activators, primary screen, cell-based, luciferase luminescence, HEK293 lucGAA850 | HEK293 lucGAA850 FXN promoter luciferase reporter, 24 h; percent of 10 µM SAHA response | activation, % at 6 µM | actives 0.56% (n = 360,000);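 active = activation above the average of all compounds screened plus 3 SD, cutoff fixed separately per campaign, cut at about 7.5% in these data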
AHR act = AHR activators, primary screen, cell-based, luminescence, luciferase reporter, human | AID 2796, 2010 | actives 2.5% (n = 320,000) | AHR-responsive luciferase reporter cells | Aryl hydrocarbon receptor (Homo sapiens), P35869 | activation, % at 5 µM; in the data active = activation above about 47%
SR-BI DiI inh = inhibitors of SR-BI mediated HDL lipid uptake, primary screen, ldlA[mSR-BI] cells, fluorescence, single point; Scavenger receptor class B member 1 (Mus musculus), Q61009; ldlA[mSR-BI] CHO cells, DiI-HDL uptake fluorescence, 3 h; inhibition, % at 12.5 µM; actives 0.96% (n = 320,000); AID 488896, 2010;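 active = mean replicate inhibition of at least 70% and a set share of replicates each scoring 70 or more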
Target sequence (Q61009 whole entry, looked up): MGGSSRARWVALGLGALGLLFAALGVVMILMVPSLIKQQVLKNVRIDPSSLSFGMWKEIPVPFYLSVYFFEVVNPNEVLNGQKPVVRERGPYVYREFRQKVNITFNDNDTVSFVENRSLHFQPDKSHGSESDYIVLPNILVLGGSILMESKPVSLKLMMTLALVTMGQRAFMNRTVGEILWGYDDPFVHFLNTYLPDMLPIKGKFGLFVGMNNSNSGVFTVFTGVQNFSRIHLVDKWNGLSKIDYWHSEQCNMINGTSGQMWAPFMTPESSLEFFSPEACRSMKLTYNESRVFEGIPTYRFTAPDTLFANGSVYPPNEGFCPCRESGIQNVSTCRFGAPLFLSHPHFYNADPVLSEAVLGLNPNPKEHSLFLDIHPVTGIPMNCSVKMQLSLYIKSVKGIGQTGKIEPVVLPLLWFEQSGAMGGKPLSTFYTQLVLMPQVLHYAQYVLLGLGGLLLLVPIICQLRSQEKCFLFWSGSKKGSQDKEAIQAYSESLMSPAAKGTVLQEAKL
HIF act = HIF pathway transcriptional activators, primary screen, cell-based, U2OS HRE-luciferase, luminescence | actives 0.32% (n = 300,000) | activation, % at 7.5 µM (by protocol) | U2OS HRE-luciferase reporter; normalized: DMSO 0%, desferrioxamine 100%;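 active = mean activation of at least 10% of the iron chelator positive control signal, with at least half of replicates also reaching 10%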
ABCB6 inh 2 = ABCB6 transporter inhibitors, primary screen, K562-ABCB6 cells, flow cytometry, MLPCN library; ATP-binding cassette sub-family B member 6 (Homo sapiens), Q9NP58; K562-ABCB6 porphyrin accumulation, 1 h; active compounds read low; actives 0.19% (n = 360,000); fluorescence ratio to DMSO, % at 10 µM; AID 602162, 2011;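 active = fluorescence ratio to DMSO below 75%, the collection mean minus 3 SD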;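 also: signal is porphyrin accumulated inside mitochondria; lower ratio means ABCB6 inhibition with less porphyrin fluorescence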
Hits are given with their value; 0 = inactive; - = no result shown. An excerpt weighted towards active compounds, which were near 3.9% of everything screened.

SMILES | SR-BI uptake up | FXN GAA850 act | AHR act | SR-BI DiI inh | HIF act | ABCB6 inh 2
CC(=O)c1cnc2cc(-c3ccc(Cl)cc3)nn2c1C | 0 | 0 | 71 | 0 | 0 | 0
Cc1ccc(NCC(=O)N/N=C\c2cccc(O)c2)cc1 | 0 | 0 | 65 | 0 | 0 | 0
Cc1cccc(C2=N/C(=C\c3cccnc3)C(=O)O2)c1 | 0 | 0 | 0 | 0 | 0 | 68
CCN(CC)c1ccc(/C=N/Nc2nc(C)cc(=O)[nH]2)c(O)c1 | 0 | 0 | 0 | 0 | 56.8 | 0
COc1ccc(C(O)P(=O)(OCc2ccccc2)c2ccc(N(C)C)cc2)cc1 (configuration not stated) | 0 | 0 | 0 | 0 | 0 | 0
N/C(=N\c1nc2ccccc2o1)NC(=O)c1ccc([N+](=O)[O-])cc1 | 0 | 0 | 0 | 0 | 0 | 0
O=C(N/N=C\c1cn[nH]c1-c1ccccc1)c1ccc([N+](=O)[O-])cc1 | 0 | 0 | 0 | 0 | 0 | 0
Cc1cc(C)nc(/N=C(\N)Nc2ccc([N+](=O)[O-])cc2)n1 | 0 | 0 | 0 | 0 | 0 | 0
COc1ccc(-c2ccc(/C=C(\NC(=O)c3ccccc3)C(=O)N3CCOCC3)o2)cc1 | 0 | 0 | 77 | 0 | 0 | 0
COc1ccccc1NC(=O)Nc1nc(CC(=O)N2CCN(c3ccccc3F)CC2)cs1 | 0 | 0 | 0 | 80 | 0 | 0
Cc1onc(-c2c(Cl)cccc2Cl)c1NC(=O)NN(C)C | 0 | 0 | 0 | 0 | 0 | 0
Cc1[nH][nH]c(=O)c1N=Nc1ccc(S(N)(=O)=O)cc1 | - | 0 | 0 | - | 0 | 0
CC(=O)c1cccc(Nc2nc(-c3cccc([N+](=O)[O-])c3)cs2)c1 | 0 | 8.0 | 0 | 0 | 0 | 0
Clc1cc(Cl)cc(Nc2ncnc(-n3cccc3)n2)c1 | 0 | 0 | 54 | 0 | 0 | 0
CC(=O)Nc1nc(C)c(-c2csc(Nc3cccc([N+](=O)[O-])c3)n2)s1 | 0 | 0 | 0 | 0 | 0 | 0
CCn1c2ccccc2c2cc(NC(=O)Cc3ccc(S(=O)(=O)N4CCOCC4)s3)ccc21 | 0 | 0 | 51 | 0 | 0 | 0
COc1ccc(-c2cc3ccc(F)cc3cn2)cc1 | 0 | 0 | 47.3 | 0 | - | 0
COc1ccc(CC(N)c2csc(Nc3ccc(C(=O)c4ccccc4)cc3)n2)cc1 (configuration not stated) | - | 0 | - | - | - | 0
O=C(O)c1cc(N/N=C/c2ccc(-c3ccccc3)cc2)ccc1Cl | - | 0 | - | - | 0 | 0
CC1CC(C)(C)CC2(C1)NC(=O)N(CC(=O)Nc1ccc3c(c1)OCO3)C2=O (configuration not stated) | - | 0 | - | - | - | 0
COc1ccc(/C=C2\Sc3ccc(C(=O)NC4CC4)cc3N(C)C2=O)cc1OC | 0 | 0 | 0 | 76 | 0 | 0
CCN(CC)C(=O)C1CCCN(c2ccccc2[N+](=O)[O-])C1 (configuration not stated) | 0 | 0 | 0 | 79 | 0 | 0
CCC/C(=N/NC(=O)c1cccc(Cl)c1)c1ccccc1 | 0 | 0 | 0 | 0 | 10.3 | 0
CCCn1c(=O)c(C(=O)Nc2ncccc2O)c(O)c2ccccc21 | 0 | 0 | - | 0 | 0 | 0
CC(C)CC(=O)Nc1cccc(-c2nc3ccccc3[nH]2)c1 | 0 | 0 | 57.6 | 0 | 0 | 0
SMILES | SR-BI uptake up | FXN GAA850 act | AHR act | SR-BI DiI inh | HIF act | ABCB6 inh 2
C=CCNC1=C(Cl)C(=O)c2ccccc2C1=O | 0 | 0 | 52 | 0 | 0 | 0
O=C(Nc1ccc(F)cc1F)c1csc(-c2cccs2)n1 | 0 | 0 | 0 | 0 | 0 | 0
Oc1ccc(Cl)cc1CNc1cnc2ccccc2c1 | 0 | 0 | 0 | 0 | 0 | 0
CCOc1ccccc1NC(=O)C1C(c2ccccc2)C1(Cl)Cl (configuration not stated) | - | 0 | - | - | - | 0
Cc1cc(C)c2[nH]c(O)c(N=Nc3ccc(C(=O)O)cc3)c2c1 | 0 | 0 | 0 | 0 | 0 | 0
O=C(Nc1ccc(-c2csc(Nc3ccccc3)n2)cc1)c1cc([N+](=O)[O-])cc(C(F)(F)F)c1 | 0 | 0 | 0 | 96 | 0 | 0
CC(=O)N1CCn2c3ccc(C)cc3c3cccc1c32 | 0 | 0 | 71 | 0 | 0 | 0
CC(=O)Nc1ccc2nc(NC(=O)COc3ccccc3C)sc2c1 | 0 | 0 | 0 | 0 | 12 | 0
O=C(/C=C/Nc1cccc([N+](=O)[O-])c1)c1cccs1 | 0 | 0 | 0 | 0 | 0 | 0
COc1ccc(SCCN2CC[C@@H](NC(=O)OCc3ccccc3)CCC2=O)cc1 | 0 | 0 | 0 | 0 | - | 0
COc1cc2c(cc1OC)-c1cc(NC3CC3)nc(=O)n1CC2 | 0 | 0 | 0 | 0 | 0 | 0
CCCS(=O)(=O)N1CCN(Cc2ccncc2)CC1 | 0 | 0 | 0 | 0 | 0 | 0
CC[C@H](C)[C@H](NC(N)=O)C(=O)Nc1ccc(NC(C)=O)cc1 | 0 | 0 | 0 | 0 | 0 | 0
CCCn1c2ccc(/C(C)=N\O)cc2c2cc(/C(C)=N/O)ccc21 | 0 | 0 | 48.0 | 100.7 | 0 | 0
CN(C)c1ccc(-c2nnc(-c3cccs3)o2)cc1 | 0 | 0 | 0 | 0 | 0 | 0
CN(Cc1ccccc1)C(=O)c1[nH]cnc1C(=O)Nc1ccc(Cl)cc1 | 0 | 0 | 66 | 0 | - | 0
Cc1nc2c(-c3ccc(Cl)cc3)cnn2c2c1CCC2 | 0 | 0 | 74.5 | 0 | 0 | 0
COC(=O)COn1c(SC(C)C)nc2ccccc2c1=O | 0 | 0 | 0 | 0 | 0 | 0
Cc1cccc(C)c1NC(=O)CNC(=O)C1CCCN(C(=O)c2ccc(Cl)cc2)C1 (configuration not stated) | 0 | 0 | 0 | 0 | - | 0
O=C(Nc1nc2c(Cl)cccc2s1)c1ccc([N+](=O)[O-])o1 | 0 | 0 | 0 | 0 | 0 | 0
COc1ccc(-n2nnnc2SCC(=O)NNC(=O)c2ccc([N+](=O)[O-])cc2)cc1 | 0 | 0 | 0 | 0 | 0 | 69
Oc1[nH]c2c(Cl)cc(Cl)cc2c1N=NC(=S)NCC1CCCO1 (configuration not stated) | 0 | 0 | 51.0 | 0 | 0 | 0
CCSc1nc2sc3c(c2c(=O)[nH]1)CCc1ccccc1-3 | 0 | 0 | 57 | 0 | 0 | 0
O=C(O)COc1ccccc1/C=N/NC(=O)CN1CCN(Cc2ccccc2Cl)CC1 | 0 | 0 | 0 | 0 | 0 | 0
O=[N+]([O-])c1ccc(O)c(N=Cc2sc3ccccc3c2O)c1 | 0 | 0 | 0 | 124 | 0 | 0
O=C(Nc1ccc(-c2nc3ccccc3s2)c(O)c1)C1=COCCO1 | 0 | 0 | 0 | 0 | 0 | 0
C[C@H]1CN([C@@H](C)CO)C(=O)Cc2cc(NC(=O)CCC(F)(F)F)ccc2O[C@H]1CN(C)Cc1ccc(-c2ccccc2)cc1 | 154 | 0 | 0 | 0 | - | 0
Cc1sc2nc(-c3ccncc3)[nH]c(=O)c2c1-c1ccccc1 | - | - | 54 | - | 0 | -
O=c1cc(CO)oc(CN2CCN(c3cccc(C(F)(F)F)c3)CC2)c1O | 0 | 0 | 0 | 0 | 0 | 0
